Measurements from paper PMC12328631 (Nature Communications, 2025).
Peptide text beside a SMILES is read from it. * marks the point of attachment. Cbz = O=C(OCc1ccccc1)*

Columns and labels:
[1] = biological target: Sec61 translocon (Homo sapiens, UniProt P61619); assay: RELITE assay, FLuc equipped with the SP of CD4; format: cell-based; settings: for effect on FLuc activity (FLuc/RLuc ratio) / response of the RELITE assay (FLuc/RLuc ratio): HEK293, 6 hours; for effect on FLuc activity (FLuc/RLuc ratio): Tunicamycin 10 μg/ml, Thapsigargin 3 μM; for response of the RELITE assay (FLuc/RLuc ratio): Fig. S8b; for effect on FLuc/RLuc ratio: Fig. 1h, 6 hours of treatment, non-selective Sec61 inhibitors
Chain of Sec61 translocon (P60468 2-96): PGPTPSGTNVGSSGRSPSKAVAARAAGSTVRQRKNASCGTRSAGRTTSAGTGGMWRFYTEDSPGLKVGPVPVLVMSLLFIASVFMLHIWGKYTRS
Chain of Sec61 translocon (P61619 whole entry): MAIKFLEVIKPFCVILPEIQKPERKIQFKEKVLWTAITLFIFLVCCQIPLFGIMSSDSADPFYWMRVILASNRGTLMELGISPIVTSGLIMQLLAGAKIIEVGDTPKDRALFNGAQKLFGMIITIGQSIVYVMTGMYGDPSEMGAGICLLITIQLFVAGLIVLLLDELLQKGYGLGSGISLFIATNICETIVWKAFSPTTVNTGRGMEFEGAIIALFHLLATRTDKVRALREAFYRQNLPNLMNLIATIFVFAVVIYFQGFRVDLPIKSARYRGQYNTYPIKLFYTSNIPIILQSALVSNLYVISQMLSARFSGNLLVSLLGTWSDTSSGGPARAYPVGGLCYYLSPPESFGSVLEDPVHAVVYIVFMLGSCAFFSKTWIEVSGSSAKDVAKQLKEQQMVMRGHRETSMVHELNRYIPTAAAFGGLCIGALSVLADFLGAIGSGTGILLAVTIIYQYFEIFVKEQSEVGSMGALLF
Chain of Sec61 translocon (P60059 whole entry, further chain): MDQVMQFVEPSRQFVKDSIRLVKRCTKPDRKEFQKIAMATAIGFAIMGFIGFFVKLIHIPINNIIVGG

[2] = system: Firefly luciferase (FLuc) reporter equipped with the SP of CD4; assay: FLuc enzymatic activity in HEK293 transfected with the IRES-vector; format: cell-based, human
Summary of the method: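 HEK293 cells were transiently transfected with a bicistronic IRES vector carrying the CD4 signal peptide-FLuc reporter. For fractionation, cells were treated 24 h post-transfection for 6 h, mechanically lysed and ultracentrifuged into P100 and S100 fractions, and FLuc was read on each. For the time course, cells were replated 8 h post-transfection, treated 16 h later, and FLuc was read up to 6 h. For the chase, 100 µg/ml cycloheximide was added for 2 h after 6 h treatment.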

[3] = system: HA-FLuc; assay: HA-FLuc protein levels by western blotting; format: cell-based, human; settings: total cell extract, 6 h
Summary of the method: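 HEK293 cells were transfected with the IRES vector and replated after 8 h, then treated 16 h later for up to 6 h. Total extracts were made in B-Buffer (50 mM HEPES, 150 mM NaCl, 1% Triton X-100, protease inhibitors) and equalised by Bradford. Cytosolic and membrane fractions came from syringe lysis and differential centrifugation. Western blots used anti-HA, with GAPDH and calnexin as fraction markers.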

[4] = system: GB138 cells; assay: Cell viability assay; format: cell-based, human; settings: GB138 (Fig. S5)
[5] = system: PD-L1; format: cell-based, human; settings: read-out: IC50 (PD-L1-HA protein levels); GB138 stably expressing SPnPD-L1-HA, 0 to 20 μM, 24 hours (Fig. S4)
Summary of the method: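 GB138 glioblastoma cells stably expressing SPnPD-L1-HA were kept at 37 °C in DMEM with 10% FBS, 2 mM L-Gln and 400 μg/ml G418. Cells were exposed to test compounds at 0 to 20 μM for 24 h. Extracts in Triton-containing B-Buffer were resolved by SDS-PAGE and PD-L1-HA levels quantified by western blot with ECL, using calnexin as loading control. IC50 was taken from the titration curve.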

`C/C=C(/C)C(=O)O[C@H]1C(C)=C2[C@H]([C@@H]1OC(=O)CCCCCCC)[C@@](C)(OC(C)=O)C[C@H](OC(=O)CCC)[C@@]1(O)[C@H]2OC(=O)[C@@]1(C)O` [Thapsigargin] was tested, and the “effect on FLuc activity (FLuc/RLuc ratio)” value ([1]; Fig. S1b) was “failed to increase activity” and the “response of the RELITE assay (FLuc/RLuc ratio)” value (“response … (FLuc/RLuc ratio)” below) [1] was “not responding”.

With `COc1ccc(C[C@H](N)C(=O)N[C@H]2[C@@H](O)[C@H](n3cnc4c(N(C)C)ncnc43)O[C@@H]2CO)cc1` [Puromycin] the “response … (FLuc/RLuc ratio)” value [1] was “not responding”.

`CC(=C\C=C\C(C)=C\[C@H](O)[C@@H](O)C[C@H](C)O)/C=C(C)/C=C/C(=O)O[C@H]1CCCC(=O)O[C@@H]([C@@H](C)C/C(C)=C/[C@@H](C)[C@H](O)C[C@@H](C)O)C/C=C(\C)C[C@@H]1C` [Mycolactone] was tested, and the “effect on FLuc/RLuc ratio” value [1] was “significant elevation of the FLuc/RLuc ratio”.

In the case of `CC(C)C[C@@H](C=O)NC(=O)[C@H](CC(C)C)NC(=O)[C@H](CC(C)C)NC(=O)OCc1ccccc1` [MG132] (Cbz-Leu-Leu-Leu-aldehyde), the “FLuc enzymatic activity over time” value ([2]; Fig. 1e, up to 6 h) is reported as “time-dependent increment of the FLuc enzymatic activity”.

For `C[C@@H]1C[C@@H]([C@H](O)CC2CC(=O)NC(=O)C2)C(=O)[C@@H](C)C1` [Cycloheximide], the “response … (FLuc/RLuc ratio)” value [1] was “not responding”.

`CC1(C)C(N(O)C(=O)Nc2ccc(Cl)cc2)N(c2ccc(Cl)cc2)C(=O)N1CC(=O)N/N=C/C=C/c1ccc([N+](=O)[O-])o1` (stereo not shown) [Eeyarestatin 1] was tested, and the “total HA-FLuc protein levels (western blotting)” value [3] was “significant reduction of FLuc protein levels” and the “effect on FLuc/RLuc ratio” value [1] was “significant reduction of the FLuc/RLuc ratio”.

Tunicamycin was tested, and the “toxicity in cell viability assay” value [4] was “highly toxic for the cells” and the “effect on FLuc activity (FLuc/RLuc ratio)” value ([1]; Fig. S1b) was “significant elevation of the FLuc activity”.

With `C[C@H]1CCC/C=C/[C@@H]2C[C@H](O)C[C@H]2[C@H](O)/C=C/C(=O)O1` [Brefeldin A] the “response … (FLuc/RLuc ratio)” value [1] was “not responding”.

With `C=C1CN(S(=O)(=O)c2ccc(C)cc2)CCCN(Cc2ccccc2)CCCN(S(=O)(=O)c2ccc(C)cc2)C1` [CADA, Cyclotriazadisulfonamide] the “total HA-FLuc protein levels (western blotting)” value [3] was “significant reduction of the total HA-FLuc protein levels”, the IC50 [5] was ~20 µM and the “CADA effect on FLuc activity under co-treatment with cycloheximide (CHX)” value ([1]; Fig. S1b, CADA 20 μM + CHX 100 μg/ml, 6 hours) was “abrogated the CADA effect”. For the same compound, the “FLuc activity after cell fractionation” value ([2]; Fig. 1d, S100 vs P100) was “increased FLuc activity only in the cytosolic S100 fraction”.

In the case of `CCN(CCO)CCCC(C)Nc1ccnc2cc(Cl)ccc12` (stereo not shown) [Hydroxychloroquine], the “response … (FLuc/RLuc ratio)” value [1] is reported as “not responding”.
